The source made the active and inactive calls. The rule behind the calls is not given here.
How the values were obtained:
PC-3 = assay: Growth inhibition of human PC3 cells after 48 hrs by SRB assay; type: functional; details: PC-3, 48 h
Method in brief: (§1)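 NCI 60-cell-line screen: after preliminary screening, tested at five dose concentrations on 59 human tumour lines covering leukemia, lung, colon, CNS, melanoma, ovarian, renal, prostate and breast.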

SF-539 = assay: Growth inhibition of human SF539 cells after 48 hrs by SRB assay; type: functional; details: SF-539, 48 h
Method in brief: (§2)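 NCI 60-cell-line panel, five-dose testing after preliminary screen; sulforhodamine B protein assay in DMEM with 10% FBS, 37 °C, 5% CO2, 100% humidity. Cells seeded and incubated 24 h before compound addition, then exposed 48 h. Absorbance read at 560 nm; growth percentage relative to control wells; GI50 taken as concentration giving 50% growth inhibition.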

Malme-3M = assay: Growth inhibition of human MALME-3M cells after 48 hrs by SRB assay; type: functional; method in brief: as §1
SK-OV-3 = assay: Growth inhibition of human SKOV3 cells after 48 hrs by SRB assay; type: functional; details: SK-OV-3, 48 h; method in brief: as §2
UACC-62 = assay: Growth inhibition of human UACC62 cells after 48 hrs by SRB assay; type: functional; details: UACC-62, 48 h; method in brief: as §2
T47D = assay: Growth inhibition of human T47D cells after 48 hrs by SRB assay; type: functional; method in brief: as §2
CCRF-CEM = assay: Growth inhibition of human CCRF-CEM cells after 48 hrs by SRB assay; type: functional; method in brief: as §1
IMR-32 = assay: Cytotoxicity against human IMR32 cells after 48 hrs assessed as inhibition of cell growth at 10 uM after 48 hrs by SRB assay relative to control; type: functional; details: IMR-32, 48 h, read-out: GI
Method in brief: (§3)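 SRB protein assay in DMEM with 10% FBS at 37 °C, 5% CO2, 100% relative humidity. Cells seeded in 96-well plates, incubated 24 h, then exposed to drug at 10 µM for 48 h and processed per standard protocol. Absorbance read at 560 nm; growth percentage calculated for test wells relative to control wells.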

MCF7 [1] = assay: Cell cycle arrest in human MCF7 cells assessed as accumulation at G1 phase at 4 uM after 24 hrs by FACS analysis (reference value: 58.33%); type: functional
MDA-MB-231 = assay: Growth inhibition of human MDA-MB-231 cells after 48 hrs by SRB assay; type: functional; details: MDA-MB-231, 48 h; method in brief: as §1
K562 = assay: Growth inhibition of human K562 cells after 48 hrs by SRB assay; type: functional; details: K562, 48 h; method in brief: as §1
BT-549 = assay: Growth inhibition of human BT549 cells after 48 hrs by SRB assay; type: functional; details: BT-549, 48 h; method in brief: as §1
COLO 205 = assay: Growth inhibition of human COLO205 cells after 48 hrs by SRB assay; type: functional; details: COLO 205, 48 h; method in brief: as §1
HOP-62 = assay: Growth inhibition of human HOP62 cells after 48 hrs by SRB assay; type: functional; details: HOP-62, 48 h; method in brief: as §1
SF-295 = assay: Growth inhibition of human SF295 cells after 48 hrs by SRB assay; type: functional; details: SF-295, 48 h; method in brief: as §2
[2] = Inhibition of tubulin polymerization after 30 mins to 1 hr by spectrophotometry
Method in brief: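 This was a kit-based tubulin polymerization assay. Kit tubulin in G-PEM buffer was incubated with compounds, and polymerization was followed as optical density at 340 nm for 30 min to 1 h. Inhibition was read as a decrease in OD. Nocodazole and paclitaxel were run as reference destabilizer and stabilizer.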

MCF7 [3] = assay: Cell cycle arrest in human MCF7 cells assessed as accumulation at G2/M phase at 4 uM after 24 hrs by FACS analysis (reference value: 34.88%); type: functional
OVCAR-4 = assay: Growth inhibition of human OVCAR4 cells after 48 hrs by SRB assay; type: functional; details: OVCAR-4, 48 h; method in brief: as §1
DU-145 = assay: Growth inhibition of human DU145 cells after 48 hrs by SRB assay; type: functional; details: DU-145, 48 h; method in brief: as §1
HOP-92 = assay: Growth inhibition of human HOP92 cells after 48 hrs by SRB assay; type: functional; details: HOP-92, 48 h; method in brief: as §1
RPMI-8226 = assay: Growth inhibition of human RPMI8226 cells after 48 hrs by SRB assay; type: functional; details: RPMI-8226, 48 h; method in brief: as §1
A549 = assay: Cytotoxicity against human A549 cells assessed as inhibition of cell growth at 10 uM after 48 hrs by SRB assay relative to control; type: functional; details: A549, 48 h, read-out: GI; method in brief: as §3
NCI-H322M = assay: Growth inhibition of human NCI-H322M cells after 48 hrs by SRB assay; type: functional; method in brief: as §1
NCI-H226 = assay: Growth inhibition of human NCI-H226 cells after 48 hrs by SRB assay; type: functional; details: NCI-H226, 48 h; method in brief: as §1
SF-268 = assay: Growth inhibition of human SF268 cells after 48 hrs by SRB assay; type: functional; details: SF-268, 48 h; method in brief: as §1
HCT-116 = assay: Growth inhibition of human HCT116 cells after 48 hrs by SRB assay; type: functional; details: HCT-116, 48 h; method in brief: as §1
EKVX = assay: Growth inhibition of human EKVX cells after 48 hrs by SRB assay; type: functional; method in brief: as §1
OVCAR-8 = assay: Growth inhibition of human OVCAR8 cells after 48 hrs by SRB assay; type: functional; details: OVCAR-8, 48 h; method in brief: as §1

Structure (SMILES)	GI50 (PC-3) [µM]	GI50 (SF-539) [µM]	GI50 (Malme-3M)	GI50 (SK-OV-3) [µM]	GI50 (UACC-62) [µM]	GI50 (T47D) [µM]	GI50 (CCRF-CEM) [µM]	inhibition of growth at 10 µM (IMR-32) [%]	Activity (MCF7 [1]) [%]	GI50 (MDA-MB-231) [µM]	GI50 (K562) [µM]	GI50 (BT-549) [µM]	GI50 (COLO 205) [µM]	GI50 (HOP-62) [µM]	GI50 (SF-295) [µM]	Activity (MCF7 [3]) [%]	GI50 (OVCAR-4) [µM]	GI50 (DU-145) [µM]	GI50 (HOP-92) [µM]	GI50 (RPMI-8226) [µM]	other results
COc1ccc(/C=C\c2cc(OC)c(OC)c(OC)c2)cc1O [COMBRETASTATIN A4]	0.001	0.002	0.019 µM	0.063	0.005	10	0.002	89	24.5	0.001	0.002	10	0.1	0.002	0.003	61.23	0.015	0.001	0.002	0.003	inhibition [2]: Active; inhibition of growth at 10 µM (A549): 55%; GI50 (NCI-H322M): 0.003 µM; GI50 (NCI-H226): 0.003 µM; GI50 (SF-268): 0.006 µM; GI50 (HCT-116): 0.003 µM; GI50 (EKVX): 0.079 µM; GI50 (OVCAR-8): 0.003 µM
COc1ccc(/C=C\c2cc(OC)c(OC)c(OC)c2)cc1OCC(=O)Nc1nc2ccc(C(F)(F)F)cc2s1	4.32	2.66	inactive	3.29	3.9	4.79	4.27	23	55.82	3.38	3.3	5.23	17.1	5.22	3.36	37.02	4.66	2.51	2.88	5.48	inhibition of growth at 10 µM (A549): 30%; GI50 (NCI-H322M): 5.38 µM; GI50 (NCI-H226): 3.17 µM; GI50 (SF-268): 3.85 µM; GI50 (HCT-116): 3.29 µM; GI50 (EKVX): 6.25 µM; GI50 (OVCAR-8): 3.86 µM
COc1ccc2nc(NC(=O)COc3cc(/C=C\c4cc(OC)c(OC)c(OC)c4)ccc3OC)sc2c1	4.45	2.84	inactive	4.69	5.93	4.03	3.87	73	62.81	5.4	3.6	21.2	3.89	23	1.84	30.07	5.31	2.04	6.28	5.43	inhibition of growth at 10 µM (A549): 45%; GI50 (NCI-H322M): inactive; GI50 (NCI-H226): 4.51 µM; GI50 (SF-268): 4.31 µM; GI50 (HCT-116): 3.7 µM; GI50 (EKVX): 5.11 µM; GI50 (OVCAR-8): 5.28 µM

From ChEMBL document CHEMBL2086239, “Synthesis and biological evaluation of combretastatin-amidobenzothiazole conjugates as potential anticancer agents” (Eur J Med Chem, 2012)
